In brackets after ≈: the same amount, converted by molar mass.
What was measured:
Interstitial collagenase = target: T1, Interstitial collagenase (Homo sapiens, UniProt P03956); test: Inhibition of MMP1 by fluorimetric assay
T1 sequence (P03956 whole entry): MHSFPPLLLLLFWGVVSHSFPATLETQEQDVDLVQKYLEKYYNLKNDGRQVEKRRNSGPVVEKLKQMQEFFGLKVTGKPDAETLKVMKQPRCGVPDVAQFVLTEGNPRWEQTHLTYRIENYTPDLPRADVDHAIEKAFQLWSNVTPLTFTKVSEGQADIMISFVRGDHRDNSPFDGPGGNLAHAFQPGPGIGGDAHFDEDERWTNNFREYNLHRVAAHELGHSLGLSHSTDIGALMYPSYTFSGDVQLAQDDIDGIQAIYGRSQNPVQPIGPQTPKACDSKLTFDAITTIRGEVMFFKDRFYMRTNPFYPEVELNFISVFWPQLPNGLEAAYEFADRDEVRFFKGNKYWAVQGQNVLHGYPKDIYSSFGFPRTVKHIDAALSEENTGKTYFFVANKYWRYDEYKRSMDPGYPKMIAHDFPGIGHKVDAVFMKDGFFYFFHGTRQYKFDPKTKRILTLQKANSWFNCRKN
Summary of the method: (§1)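 Enzyme source was the catalytic domain of each MMP. Inhibition was reported as Ki values.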

Matrilysin = target: T2, Matrilysin (Homo sapiens, UniProt P09237); test: Inhibition of MMP7 by fluorimetric assay; summary of the method: as §1
T2 sequence (P09237 whole entry): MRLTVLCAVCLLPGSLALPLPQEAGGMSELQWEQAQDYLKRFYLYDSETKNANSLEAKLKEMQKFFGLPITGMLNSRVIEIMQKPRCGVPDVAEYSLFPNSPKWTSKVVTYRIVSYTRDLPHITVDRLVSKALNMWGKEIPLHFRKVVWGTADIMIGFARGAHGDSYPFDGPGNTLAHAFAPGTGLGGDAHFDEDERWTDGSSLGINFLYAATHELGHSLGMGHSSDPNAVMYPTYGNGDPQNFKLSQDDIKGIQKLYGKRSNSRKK

Neutrophil collagenase = Neutrophil collagenase (Homo sapiens, UniProt P22894); test: Inhibition of MMP8 by fluorimetric assay; summary of the method: as §1
[1] = Solubility of the compound in water; assay type: physicochemical
Collagenase 3 = Collagenase 3 (Homo sapiens, UniProt P45452); test: Inhibition of MMP13 by fluorimetric assay; summary of the method: as §1
[2] = target: Macrophage metalloelastase (Homo sapiens, UniProt P39900); test: Inhibition of MMP12 by fluorimetric assay; summary of the method: as §1
Chain of Macrophage metalloelastase (P39900 whole entry): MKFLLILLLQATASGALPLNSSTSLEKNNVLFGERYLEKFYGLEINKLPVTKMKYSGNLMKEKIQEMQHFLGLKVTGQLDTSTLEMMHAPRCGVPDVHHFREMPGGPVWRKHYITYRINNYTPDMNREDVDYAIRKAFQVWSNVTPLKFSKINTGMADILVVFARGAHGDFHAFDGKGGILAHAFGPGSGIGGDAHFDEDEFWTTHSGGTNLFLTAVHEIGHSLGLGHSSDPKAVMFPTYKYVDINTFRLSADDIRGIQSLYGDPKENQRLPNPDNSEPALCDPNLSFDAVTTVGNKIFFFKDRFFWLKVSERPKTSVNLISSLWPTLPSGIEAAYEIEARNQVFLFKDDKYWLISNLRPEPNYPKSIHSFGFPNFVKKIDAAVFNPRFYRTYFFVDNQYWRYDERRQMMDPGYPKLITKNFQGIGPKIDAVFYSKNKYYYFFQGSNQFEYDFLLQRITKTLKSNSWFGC

Chain of Neutrophil collagenase (P22894 whole entry): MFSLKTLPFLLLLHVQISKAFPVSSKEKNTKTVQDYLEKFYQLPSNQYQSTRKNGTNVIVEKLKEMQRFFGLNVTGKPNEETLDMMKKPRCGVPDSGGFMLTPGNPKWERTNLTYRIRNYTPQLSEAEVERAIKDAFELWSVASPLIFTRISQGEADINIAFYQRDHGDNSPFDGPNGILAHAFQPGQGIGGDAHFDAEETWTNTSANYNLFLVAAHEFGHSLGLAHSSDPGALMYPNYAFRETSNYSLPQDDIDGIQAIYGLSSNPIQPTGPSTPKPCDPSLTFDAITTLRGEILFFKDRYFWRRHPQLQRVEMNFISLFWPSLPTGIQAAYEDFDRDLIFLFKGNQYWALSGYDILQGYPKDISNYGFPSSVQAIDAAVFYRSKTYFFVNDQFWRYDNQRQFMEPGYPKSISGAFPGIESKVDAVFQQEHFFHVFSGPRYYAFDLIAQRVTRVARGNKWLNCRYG

Row | Structure (SMILES) | Ki (Interstitial collagenase) | Ki (Matrilysin) | Ki (Neutrophil collagenase) | solubility [1] | Ki (Collagenase 3) | Ki [2]
1 | COc1ccc(S(=O)(=O)N(CCO[C@@H]2O[C@H](CO)[C@@H](O)[C@H](O)[C@H]2O)CC(=O)NO)cc1 | 286 nM | 2000 nM | 9.1 nM | 20 mg/mL (≈ 42.9 mM) | 1.7 nM | –
2 | COc1ccc(S(=O)(=O)N(CC(=O)NO)C[C@H](O)CO)cc1 | 160 nM | 9000 nM | 24 nM | 20 mg/mL (≈ 59.8 mM) | 3.6 nM | 8 nM
3 | O=C(CN(CCO)S(=O)(=O)c1ccc(F)cc1)NO | 151 nM | 3000 nM | 173 nM | 20 mg/mL (≈ 68.4 mM) | 46 nM | 40 nM
4 | O=C(CN(C[C@H](O)CO)S(=O)(=O)c1ccc(-c2ccccc2)cc1)NO | 742 nM | 4000 nM | 48 nM | < 1 mg/mL | 18 nM | 60 nM
5 | COc1ccc(S(=O)(=O)N(CC(=O)NO)CC(C)C)cc1 | – | 13000 nM | 9 nM | 20 mg/mL (≈ 63.2 mM) | 3.1 nM | 4.3 nM

Molecules with a lower Ki (Matrilysin), results first:

Row | Ki (Interstitial collagenase) | Ki (Matrilysin) | Ki (Neutrophil collagenase) | solubility [1] | Ki (Collagenase 3) | Ki [2] | Structure (SMILES)
6 | 67 nM | 1600 nM | 4.6 nM | 20 mg/mL (≈ 57.1 mM) | 2.7 nM | – | O=C(CN(CCO)S(=O)(=O)c1ccc(-c2ccccc2)cc1)NO
7 | 128 nM | 1500 nM | 13 nM | 20 mg/mL (≈ 65.7 mM) | 1 nM | 7.6 nM | COc1ccc(S(=O)(=O)N(CCO)CC(=O)NO)cc1
8 | 32 nM | 344 nM | 8 nM | 20 mg/mL (≈ 54.9 mM) | 1.7 nM | 7 nM | COc1ccc(S(=O)(=O)N(C[C@H](O)CO)[C@H](CO)C(=O)NO)cc1
9 | 143 nM | 823 nM | 9 nM | 20 mg/mL (≈ 68.9 mM) | 2.2 nM | 6 nM | COc1ccc(S(=O)(=O)N[C@H](CO)C(=O)NO)cc1
10 | 287 nM | 984 nM | 10 nM | 20 mg/mL (≈ 65.7 mM) | 2.9 nM | 11 nM | COc1ccc(S(=O)(=O)N[C@@H](C(=O)NO)[C@@H](C)O)cc1
